In brackets after ≈: the same amount, converted by molar mass.
Columns and labels:
Format in all cases: functional
Settings in all cases: read-out: ED50 (the source's name)
MCF7 = assay: Cytotoxicity against human MCF7 cells expressing ER
Outline: (§1)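 SRB growth-inhibition assay. Cells grown in RPMI-1640 with 25 mM HEPES, 0.25% sodium bicarbonate, 10% FBS and 100 µg/mL kanamycin. Freshly trypsinized cells seeded at 1500-7500 per well, with compound added from DMSO-diluted stock. After 3 days, attached cells fixed with cold 50% TCA, stained with 0.4% SRB, dye solubilized, A562 read. ED50 = concentration reducing growth 50%, mean of ≥3 independent determinations.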

MDA-MB-231 = assay: Cytotoxicity against human MDA-MB-231 cells lacking ER; outline: as §1
SK-BR-3 = assay: Cytotoxicity against human SK-BR-3 cells expressing HER2 and lacking ER; outline: as §1
A-431 = assay: Cytotoxicity against human A431 cells; outline: as §1
SW-620 = assay: Cytotoxicity against human SW620 cells; outline: as §1
KB = assay: Cytotoxicity against human KB cells; outline: as §1
ZR-75-1 = assay: Cytotoxicity against human ZR-75-1 cells expressing ER; outline: as §1
Hs-578T = assay: Cytotoxicity against human HS 587-T cells lacking ER; outline: as §1

Row | SMILES | EC50 (MCF7) [µg/mL] | EC50 (MDA-MB-231) [µg/mL] | EC50 (SK-BR-3) [µg/mL] | EC50 (A-431) [µg/mL] | EC50 (SW-620) [µg/mL] | EC50 (KB) [µg/mL] | EC50 (ZR-75-1) [µg/mL] | EC50 (Hs-578T) [µg/mL]
1 | CCc1cccc2c1ccc1c3occc3c(=O)oc21 | > 10 | > 10 | – | – | – | – | – | –
2 | O=c1oc2c3ccccc3ccc2c2occc12 | > 20 | 10.5 (≈ 44.4 µM) | – | – | – | – | – | –
3 | Cc1cccc2c1ccc1c3occc3c(=O)oc21 | 5.5 (≈ 22 µM) | – | 8.5 (≈ 34 µM) | 8.3 (≈ 33.2 µM) | > 10 | > 10 | > 10 | –
4 | CCc1cccc2c1ccc1c3occ(C)c3c(=O)oc21 | 0.45 (≈ 1.62 µM) | 13.5 (≈ 48.5 µM) | 0.1 (≈ 0.359 µM) | > 10 | > 10 | > 10 | 0.18 (≈ 0.647 µM) | 10 (≈ 35.9 µM)
5 | Cc1cccc2c1ccc1c3occ(C)c3c(=O)oc21 | 0.6 (≈ 2.27 µM) | 10 (≈ 37.8 µM) | 0.18 (≈ 0.681 µM) | > 10 | > 10 | > 10 | 0.25 (≈ 0.946 µM) | 16 (≈ 60.5 µM)
6 | COc1cc2c3occ(C)c3c(=O)oc2c2ccccc12 | 5 (≈ 17.8 µM) | – | 8.6 (≈ 30.7 µM) | 9.5 (≈ 33.9 µM) | 9 (≈ 32.1 µM) | > 10 | > 10 | –
7 | Cc1coc2c1c(=O)oc1c3ccccc3ccc21 | 4 (≈ 16 µM) | 10.3 (≈ 41.2 µM) | – | – | – | – | 4 (≈ 16 µM) | 7.5 (≈ 30 µM)
8 | Cc1coc2c1c(=O)oc1c3ccccc3c(Cl)cc21 | 5 (≈ 17.6 µM) | – | 4.5 (≈ 15.8 µM) | 8 (≈ 28.1 µM) | > 10 | > 10 | 8.6 (≈ 30.2 µM) | –
9 | O=c1oc2c3ccccc3c(Cl)cc2c2occc12 | 7 (≈ 25.9 µM) | – | > 10 | > 10 | > 10 | > 10 | > 10 | –
10 | COc1cc2c3occc3c(=O)oc2c2ccccc12 | 3.4 (≈ 12.8 µM) | – | 4 (≈ 15 µM) | 9.5 (≈ 35.7 µM) | 4 (≈ 15 µM) | 9.5 (≈ 35.7 µM) | 8.5 (≈ 31.9 µM) | –
11 | O=c1oc2c(ccc3ccccc32)c2c1C(O)CO2 (stereo not drawn) | 12.5 (≈ 49.2 µM) | – | – | – | – | – | – | –
12 | CC/C(=C(\c1ccccc1)c1ccc(OCCN(C)C)cc1)c1ccccc1 [TAMOXIFEN] | 5 (≈ 13.5 µM) | 8.5 (≈ 22.9 µM) | 5 (≈ 13.5 µM) | 7 (≈ 18.8 µM) | 4 (≈ 10.8 µM) | 9 (≈ 24.2 µM) | 3.6 (≈ 9.69 µM) | 7 (≈ 18.8 µM)

Source: ChEMBL document CHEMBL1146885, “Antitumor agents. 254. Synthesis and biological evaluation of novel neo-tanshinlactone analogues as potent anti-breast cancer agents” (2006)
